Bioassay records from PubChem.
Rad51 HR inh: blocks human Rad51 in homologous recombination; 200,000 tested, 0.085% active; hRad51 DNA strand exchange, fluorescence dequenching; Q06609; AID 1385; inhibition, % at 10 µM;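 active = inhibition above 40% at the single screening dose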;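 also: 0% = DMSO control wells and 100% = blanks with heterologous ssDNA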
Target sequence (Q06609 whole entry, looked up): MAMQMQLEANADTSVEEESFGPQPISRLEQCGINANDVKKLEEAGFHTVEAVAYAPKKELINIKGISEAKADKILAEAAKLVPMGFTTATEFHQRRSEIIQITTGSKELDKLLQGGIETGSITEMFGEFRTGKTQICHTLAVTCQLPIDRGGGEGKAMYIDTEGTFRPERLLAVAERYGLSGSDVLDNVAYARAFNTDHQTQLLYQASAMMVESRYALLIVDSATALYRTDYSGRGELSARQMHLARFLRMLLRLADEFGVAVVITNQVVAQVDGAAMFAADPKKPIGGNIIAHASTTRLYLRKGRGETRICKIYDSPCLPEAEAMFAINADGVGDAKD
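material = hRad51 filaments on single-stranded DNA | timing = filaments 15 min 37 °C, then compound 30 min | signal = FRET fluorescence dequenching, excitation 485 nm, emission 520 nm | benchmarks = control wells and blank wells on each plate | evaluation = percent inhibition relative to plate controls and blanks | compound = 10 µM final, single point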
STAT1 act: STAT1 signaling activation; NIH 3T3 STAT1-luciferase reporter, IFN-gamma, luminescence; 100% = IFN-gamma alone, no compound; activation (% of control), % at 5.5 µM; 200,000 tested, 2.6% active;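 active = activation above the screen-wide mean activation plus 3 SD, cut at about 130% in these data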;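 also: raw ratio to IFN-gamma control signal so 100% means no change and 0% no light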
NF-kB neuron act: raises NF-kB expression in human neuronal cells | NF-kB reporter expression; hits give high values | fold change at 12.5 µM | 190,000 tested, 1.6% active; in the data active = fold change above about 3.3
FLuc inh counter: inhibits firefly luciferase, flagging false hits in luciferase inhibition screens. P08659. ATPLite firefly luciferase biochemical luminescence, 10 min. inhibition, % at 10 µM. 200,000 tested, 1.5% active;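 active = inhibition above about 50% when tested at 10 µM, limit read from the data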
APP 5'UTR act: APP 5'UTR luciferase reporter activation | SH-SY5Y APP 5'UTR luciferase reporter, luminescence; zero percent = DMSO vehicle wells | activation, % at 2 µM | 190,000 tested, 1% active | AID 1276;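 active = activation above a set limit, based on mean plus 3 SD of controls, cut at about 140% in these data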
FLuc act counter: firefly luciferase counter-screen for stimulation assays | P08659 | ATPlite luciferase biochemical, luminescence, 10 min; 0 = ATP-free wells, 1 = DMSO control | activation factor at 10 µM | 200,000 tested, under 10 active;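 active = luciferase activation factor, scaled between plate controls, of at least 2 with compound at 10 µM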
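Assay system: Luciferase/luciferin reagent mix; Medium: PBS as buffer for the ATP substrate; Dosing: test compounds dosed from 2 mM stocks in 100% DMSO; Times: 10 min, room temperature; Signal: luminescence from luciferase reaction; Read-out: luciferase activation; Controls: No-ATP low control, compound-free enzyme-plus-ATP high control.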
The depositor's hits bear a star; x = no result shown. Only some compounds are listed: those with a hit (about 3.9% of all), similar ones and a draw of the others.

SMILES	Rad51 HR inh	STAT1 act	NF-kB neuron act	FLuc inh counter	APP 5'UTR act	FLuc act counter
COc1ccc([N+](=O)[O-])cc1NC(=S)NC(NC(=O)C(c1ccccc1)c1ccccc1)C(Cl)(Cl)Cl (centres undefined)	1	92	0.75	-1	16	1
CCCCOc1ccc(-c2ncc(Cl)cn2)cc1	2	122	3.7*	8	12	0.9
COc1ccc(CSc2nc(C)cc(C)c2S(C)(=O)=O)cc1	-13	95	1.4	-2	6	1
Cc1cc(O)c(/C=N/Nc2ccc(Cl)cc2)c(=O)o1	-1	97	1.6	89*	5	0.1
CN(C)S(=O)(=O)c1ccc(-c2cn3ccccc3n2)cc1	0	111	2.6	74*	72	0.3
CC1Cc2ccccc2N1C(=S)NC(=O)C1(C)CC1(Cl)Cl (centres undefined)	-5	95	1.2	-5	13	1.1
CCOC(=O)c1cc(C(=O)Nc2cccc(C)c2)nn1C	10	135*	6.8*	60*	130	0.4
O=C(O)COc1ccc(/C=C/c2nc3ccc([N+](=O)[O-])cc3s2)cc1	-16	x	x	x	x	x
COC(=O)c1ccccc1OCCCOc1ccc(C=O)cc1OC	0	134*	1.2	-4	91	1
N/C(=N\OC(=O)CCCOc1ccc(Cl)cc1Cl)c1ccncc1	0	104	1.1	-3	-1	1
O=C(Cc1cccs1)Nc1nc2c(s1)CCCC2	4	131*	6.1*	16	80	0.8
CC(C)(C)NC(=O)NC(=O)COC(=O)CCC1CCCC1	46*	x	x	x	x	x
COc1ccc(C(=O)NNC(=O)c2cc3cccc(OC)c3oc2=O)cc1	7	99	1.1	3	17	1
CNc1nc(C)c(C(=O)OCc2ccccc2)s1	-3	116	5*	7	28	0.9
Cc1ccc(Cc2cnc(NC(=O)C3CCCO3)s2)cc1 (centres undefined)	2	135*	4.5*	14	145*	0.9
CCCCCn1cnc2c(sc3nc4c(cc32)CSC(C)(C)C4)c1=O	3	138*	1.5	7	91	0.9
N#C/C(=C\c1ccc2c(c1)OCCO2)C(=O)NC1CCCCC1	-3	94	1.1	9	17	0.9
Nc1cccc(-n2nncc2-c2ccccc2)c1	2	105	0.97	-4	-12	1
CC(=O)Nc1ccc(-c2csc(Nc3ccccn3)n2)cc1	-20	x	x	x	x	x
O=C(Nc1cc2c(cc1Cl)OCCCO2)c1ccccc1	-4	133*	2.8	9	65	0.9
COc1cccc(NC(=S)N/N=C2\CC3CCC2(C)C3(C)C)c1 (centres undefined)	24	129*	1.4	4	60	1
Cc1ccc(C(=O)OCC(=O)c2cc(C)n(CC3CCCO3)c2C)cc1 (centres undefined)	11	140*	1.1	34	101	0.7
CC(C)(C)NC(=O)Nc1cccc(Cl)c1Cl	28	91	1.3	-4	12	1
Cc1ccc(NC(=O)c2sc3ccccc3c2Cl)nc1	x	128	3.2	80*	192*	0.2
C#CCCOC(=O)N1C2=NC(C(=O)OC)=C(C(=O)OC)[C@@H]3N(Cc4ccccc4)c4ccccc4[C@]23C[C@H]1C(=O)OC	7	x	x	x	x	x
SMILES	Rad51 HR inh	STAT1 act	NF-kB neuron act	FLuc inh counter	APP 5'UTR act	FLuc act counter
COc1ccccc1C(=O)Nc1nc(-c2ccc3c(c2)OCCO3)cs1	-4	105	1	-6	1	1.1
Fc1ccc(-c2nnc(-c3ccc(Cl)cc3Cl)o2)cc1	-2	90	3.2	89*	141*	0.1
O=C(COc1ccc(Br)cc1)N/N=C1/SCC(=O)N1Cc1ccccc1	-45	107	1.9	-1	-9	1
Cc1cccnc1Nc1nc(-c2ccc(O)c(O)c2)cs1	-2	130*	3.6*	3	39	1
COc1ccc(-n2ncc3c(Nc4cccc(C)c4)ncnc32)cc1	13	118	1.7	-2	98	1
COc1ccc(-c2csc(Nc3ncccc3C)n2)cc1OC	0	141*	1	-4	31	1
COc1ccc(-c2cc(C(=O)N3CCN(Cc4ccccc4)CC3)no2)cc1OC	-4	107	0.88	-1	-1	1
C/C(N)=C(/C#N)C(=O)CSc1nc2ccc(C)cc2[nH]1	-7	150*	4.3*	26	141*	0.7
O=C(CSc1nnc2ccccn12)N1CCc2ccccc21	1	135*	2.4	27	105	0.7
O=C(Nc1ccon1)c1ccc2c(c1)OCO2	-7	112	1.3	5	4	0.9
Cc1cccc(OCC(=O)NNC(=O)C2CCCCC2C(=O)O)c1 (centres undefined)	x	105	1.3	-1	-7	1
O=C(N/N=C/c1ccc(Br)s1)Nc1ccccc1	x	130*	1.7	0	21	1
Cc1ccc2nc(N3CCN(C(=O)c4cccs4)CC3)c(C#N)cc2c1	11	102	1.1	-5	43	1
CC1(CCc2ccccc2)NC(=O)N(CC(=O)N2CC(=O)Nc3ccccc32)C1=O (centres undefined)	10	x	x	x	x	x
CCOc1cc(/C=N/Nc2ncnc(Cl)c2N)ccc1O	x	120	1.6	65*	26	0.3
COc1ccc(-c2csc(N)n2)cc1F	2	122	1.8	18	46	0.8
C/C(=N\Nc1ncc(Cl)cc1Cl)c1ccccn1	-430	36	0.44	94*	-70	0.1
CCOC(=O)C1CCN(C(=O)CN(c2cccc(OC)c2)S(=O)(=O)c2ccccc2)CC1	0	92	1	-9	9	1.1
N#C/C(=C\c1ccc([N+](=O)[O-])o1)c1nc2ccccc2[nH]1	-93	84	1.5	-6	-97	1.1
COc1ccc(N(C)C(=O)c2cc3c(s2)-c2c(C)cccc2OC3)c(OC)c1	3	x	x	x	x	x
Clc1ccc(-c2nnc(-c3ccc(Br)o3)o2)c(Cl)c1	9	139*	3.1	29	43	0.7
Cc1ccc(-c2nc3ccccc3s2)cc1NC(=O)c1cc(-n2cnnc2)ccc1Cl	11	116	1.6	7	52	0.9
O=C1c2ccccc2S(=O)(=O)N1CC1CC(c2ccccc2)=NO1 (centres undefined)	3	132*	2.6	24	35	0.8
O=C(N/C(=C\c1cccc([N+](=O)[O-])c1)C(=O)N1CCOCC1)c1ccc([N+](=O)[O-])cc1	-3	131*	0.68	-3	0	1
CC(C)(C)NC(=O)c1nn(Cc2ccccc2)c(=O)c2ccccc12	6	107	1	-2	14	1
NS(=O)(=O)c1cc(C(=O)OCC(=O)c2ccc3c(c2)OCCO3)ccc1Cl	14	120	9.8*	92*	18	0.1
Cc1ccc(NC(=O)c2cc3nc(C)cc(C)n3n2)cc1	x	142*	4.2*	40	146*	0.6
Cc1ccc(NC(=S)Nc2ccccn2)c(C)c1	11	x	x	x	x	x
Cc1ccc2nc(-c3ccccn3)oc2c1	4	116	4.5*	84*	176*	0.2
